TRPC4 act: activators of mouse TRPC4 channel, primary screen, Fluo4 calcium, HEK293 TRPC4beta/mu-opioid cells. Fluo4 calcium fluorescence; active compounds read high. 310,000 compounds, 0.49% hits. AID 2237, 2010. Short transient receptor potential channel 4 (Mus musculus), Q9QUQ5. B-score at 10 µM;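 active = B-score above 5 SD of library B-scores, and initial fluorescence ratio not above library mean plus 5 SD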;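 note: positive B-score marks a calcium rise read as TRPC4 activation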
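Material: TRPC4beta and mu-opioid receptor HEK293 stable cells | Incubation: 45 min room-temperature Fluo4 loading, 110 s read | Detection: Kinetic Fluo4 calcium fluorescence | Measure: Integrated baseline-normalised fluorescence ratio, converted to per-well B score | Benchmarks: Low control buffer alone, high control maximal DAMGO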
TRPC6 act: mouse TRPC6 channel activators, primary screen, cell-based, HEK293, membrane potential dye. HEK293-TRPC6 membrane potential dye fluorescence; active compounds read high. B-score at 10 µM. 310,000 compounds, 0.13% hits. AID 2550, 2010;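 active = B-score of the integrated fluorescence ratio above library mean plus 3 SD, and starting fluorescence ratio within library mean plus 5 SD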;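 note: higher score means more depolarization so channel activation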
Target sequence (Q61143 whole entry, looked up): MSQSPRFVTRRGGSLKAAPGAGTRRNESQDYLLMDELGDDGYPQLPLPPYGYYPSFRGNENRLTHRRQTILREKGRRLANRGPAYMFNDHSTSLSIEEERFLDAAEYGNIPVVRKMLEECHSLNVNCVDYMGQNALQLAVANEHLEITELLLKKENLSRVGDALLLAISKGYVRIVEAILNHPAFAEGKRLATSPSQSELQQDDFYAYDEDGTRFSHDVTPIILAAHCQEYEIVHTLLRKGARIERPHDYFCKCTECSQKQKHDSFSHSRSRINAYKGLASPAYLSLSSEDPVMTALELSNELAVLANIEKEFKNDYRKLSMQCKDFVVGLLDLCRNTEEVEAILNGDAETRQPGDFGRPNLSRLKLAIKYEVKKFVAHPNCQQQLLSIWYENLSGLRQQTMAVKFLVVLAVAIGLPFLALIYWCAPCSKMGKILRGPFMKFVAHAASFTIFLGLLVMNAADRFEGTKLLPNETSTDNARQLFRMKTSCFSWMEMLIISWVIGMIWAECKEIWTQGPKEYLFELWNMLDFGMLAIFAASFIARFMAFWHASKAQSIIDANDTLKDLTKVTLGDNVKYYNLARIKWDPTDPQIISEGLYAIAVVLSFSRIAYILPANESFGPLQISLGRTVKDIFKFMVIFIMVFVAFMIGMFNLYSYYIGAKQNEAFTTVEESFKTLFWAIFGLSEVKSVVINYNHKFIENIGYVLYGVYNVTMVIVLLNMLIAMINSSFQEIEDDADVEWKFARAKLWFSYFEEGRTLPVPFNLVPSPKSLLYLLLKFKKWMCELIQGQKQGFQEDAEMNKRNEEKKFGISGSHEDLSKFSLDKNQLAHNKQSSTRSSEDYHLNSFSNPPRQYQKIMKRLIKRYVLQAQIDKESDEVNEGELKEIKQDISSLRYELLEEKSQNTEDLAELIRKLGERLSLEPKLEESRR
TRPC4 block: inhibitors of mouse TRPC4 channel, primary screen, Fluo4 calcium, HEK293 TRPC4beta/mu-opioid cells | 300,000 compounds, 0.39% hits | AID 2247, 2010 | B-score at 10 µM | DAMGO-evoked Fluo4 calcium flux; active compounds read low | Short transient receptor potential channel 4 (Mus musculus), Q9QUQ5;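 active = B-score over 3 SD under the library average, no early fluorescence shift, positive overall ratio signal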
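Test system – stable TRPC4beta/mu-opioid receptor HEK293 cells · Probe or stimulus – DAMGO, a submaximal dose followed by a maximal one · Dosing – one concentration per compound · Signal – Fluo4 calcium fluorescence by kinetic imaging, 5 s 1 Hz baseline · Evaluation – per-well B score of integrated baseline-normalized Fluo4 ratio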
Kir21 block: inhibitors of mouse Kir2.1 inward-rectifier potassium channel | Inward rectifier potassium channel 2 (Mus musculus), P35561 | HEK293-Kir2.1, FluxOR thallium flux fluorescence; active compounds read low | B-score at 10 µM | 310,000 compounds, 0.85% hits | AID 1672, 2009;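 active = fluorescence ratio B-score at or below minus 3 SD of library scores, with starting-brightness B-score within 2 SD, cut at about -4.2 in these data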;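 note: channel flux triggered by added potassium and thallium sulfate stimulus; B-score of peak minus minimum fluorescence over baseline after thallium stimulus; more negative B-score means stronger Kir2.1 block with less thallium influx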
TRPC4 potent: positive allosteric modulators of TRPC4, primary screen, cell-based, mouse TRPC4beta, HEK293 mu-opioid, Fluo-4 calcium. Short transient receptor potential channel 4 (Mus musculus), Q9QUQ5. DAMGO EC20, Fluo-4 Ca2+ flux; active compounds read high. B-score at 10 µM. 310,000 compounds, 0.42% hits. AID 2227, 2009;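 active = B-score of calcium response area above 5 SD of library B-scores, with initial fluorescence ratio within 5 SD of library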;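 note: B-score of integrated fluorescence ratio over time as area under calcium response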
TRPC6 inhibitor: mouse TRPC6 channel inhibitors, primary screen, cell-based, HEK293, membrane potential dye. ACh-evoked depolarization; active compounds read low. 310,000 compounds, 1.1% hits. B-score at 10 µM. AID 2553, 2010. Short transient receptor potential channel 6 (Mus musculus), Q61143;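 active = B-score under library mean minus 3 SD, initial fluorescence not abnormally high, positive integrated signal ratio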;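 note: B-score derived from integrated fluorescence ratio over the kinetic read; more negative B-score means stronger inhibition of depolarization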
Starred values were filed as active, the others as inactive; i = inactive. Most compounds without a hit are left out; they make up all but 3% or so of the library.

SMILES	TRPC4 act	TRPC6 act	TRPC4 block	Kir21 block	TRPC4 potent	TRPC6 inhibitor
O=C(COc1ccc(Br)cc1Cl)NC(=O)NCc1ccccc1	i	i	i	-0.59	i	i
Clc1ccc(OCCCN2CCCC2)cc1Cl	i	i	i	-0.14	11*	i
CC(=O)N1N=C(c2ccc(Br)cc2)OC1(C)CC(=O)Nc1ccccc1 (stereo unspecified)	i	i	i	-2.2	15*	i
CC1CCC(C(C)C)C(OC(=O)CSc2nnc(N)s2)C1 (stereo unspecified)	i	i	i	-4.25*	i	i
CN(c1cccc(NC(=O)c2ccc(C(C)(C)C)cc2)c1)S(C)(=O)=O	i	i	i	-0.52	i	i
CCn1c(N2CCN(C(=S)Nc3ccc(OC)cc3)CC2)nc2ccccc21	52*	i	i	-0.04	i	i
CN(C)C(CNC(=O)c1cccc(C(F)(F)F)c1)c1ccco1 (stereo unspecified)	i	i	i	1.16	i	i
C/C(=N\NC(=O)C1(C)CC1(Br)Br)c1cccc(NC(=O)c2ccc(C)o2)c1 (stereo unspecified)	i	i	i	-1.61	i	i
O=C(Nc1ccccc1-c1ccccc1)c1cnccn1	i	i	i	-0.68	13*	i
COC(=O)c1sc(-c2ccc(C(C)(C)C)cc2)cc1NC(=O)c1ccccc1C(=O)O	i	i	i	0.02	12*	i
CCCSc1cc(NCCOC(=O)CCC)c([N+](=O)[O-])c2nonc12	i	i	i	1.29	i	i
O=c1c2ccccc2[nH]c(=S)n1CCN1CCN(Cc2ccccc2)CC1	i	i	-6*	-0.11	i	i
CCNC(=O)C(=O)NCC1OCCCN1S(=O)(=O)c1cccs1 (stereo unspecified)	i	i	i	1.43	i	i
Cc1sc2nc(CSc3ccccc3)nc(N3CCN(C)CC3)c2c1C	i	i	i	-4.69*	i	i
COCC(C)NC(C(=O)Nc1ccc(C)c(Cl)c1)c1ccccc1 (stereo unspecified)	59*	i	i	0.01	i	i
O/N=C/c1ccccc1Oc1ccccc1	i	i	i	-1.69	i	i
Cn1c(-c2cccc(Br)c2)cnc1NCc1ccccc1O	i	i	i	-6.21*	i	i
CC1CCN(CCCOc2ccc(OCc3ccccc3)cc2)CC1	i	i	-6*	-7.15*	i	i
Clc1cc(CSc2ccccc2)nc(-c2ccccc2)n1	i	i	i	-0.15	i	i
CN1CCN(NC(=O)c2ccc(Cl)c([N+](=O)[O-])c2)CC1	44*	i	i	0.24	i	i
O=C(CCn1c(=O)c2cccn2c2ccccc21)Nc1ccc(F)cc1	i	i	i	-1.69	i	i
CCOc1cc(N2CCOCC2)c(OCC)cc1NC(=O)CN1CCc2ccccc2C1	i	i	i	0.73	12*	i
CC1=NN(C(=O)COc2ccc(C)c(C)c2)C(O)(c2ccc(Cl)cc2)C1 (stereo unspecified)	i	i	i	-0.4	22*	i
O=C(NCc1ccccc1)C1COc2ccccc2O1 (stereo unspecified)	i	i	i	0.19	i	i
COc1ccccc1OCCCc1c(C)n[nH]c1C	i	i	i	-0.24	i	i
COc1cc(CNC2CCCC2)cc(Cl)c1OCc1ccc(F)cc1	i	i	-7*	-5.04*	i	i
CCN(CC)S(=O)(=O)c1cccc(C(=O)OCC(=O)NC(C)c2ccccc2)c1 (stereo unspecified)	i	i	i	-0.22	i	i
COc1ccc(S(=O)(=O)NN(C)C(=O)c2nn(-c3ccccc3)ccc2=O)cc1	i	i	i	-1.59	i	i
